TAAR1 antag = human TAAR1 antagonism | 360,000 compounds, 1.5% hits | Q96RJ0 | CHO RD-HGA16 TAAR1, Fluo-8 calcium fluorescence, antagonist | inhibition, % at 3 µM;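 active = inhibition above a per-plate cutoff, the mean inhibition of test compounds on that plate plus 3 SD, cut at about 49% in these data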;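 note: 0% = DMSO plus EC80 beta-PEA response and 100% = DMSO alone without agonist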
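System: CHO RD-HGA16 cells bearing hTAAR1. Reagent: EC80 β-phenethylamine stimulus. Schedule: seeding 17-24 h prior, 75-min 37 °C, 30-min RT dye loading. Signal: Fluo-8 intracellular calcium dye fluorescence, real-time kinetic reads. Read-out: % inhibition from peak post-agonist over basal fluorescence ratio. Benchmarks: vehicle wells and EC80 agonist wells. Replicates: n of 1.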
OXTR ag = agonists of human oxytocin receptor | P30559 | 320,000 compounds, 0.32% hits | activation, % at 3 µM | CHO-OTR cells, Fluo-8 calcium fluorescence; normalized: DMSO 0%, oxytocin 100%;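 active = activation above the mean of all tested compounds plus 3 SD, cutoff set per screening run, cut at about 20% in these data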;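 note: peak over basal fluorescence ratio from a 100 s FLIPR kinetic read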
Target sequence (P30559 whole entry, looked up): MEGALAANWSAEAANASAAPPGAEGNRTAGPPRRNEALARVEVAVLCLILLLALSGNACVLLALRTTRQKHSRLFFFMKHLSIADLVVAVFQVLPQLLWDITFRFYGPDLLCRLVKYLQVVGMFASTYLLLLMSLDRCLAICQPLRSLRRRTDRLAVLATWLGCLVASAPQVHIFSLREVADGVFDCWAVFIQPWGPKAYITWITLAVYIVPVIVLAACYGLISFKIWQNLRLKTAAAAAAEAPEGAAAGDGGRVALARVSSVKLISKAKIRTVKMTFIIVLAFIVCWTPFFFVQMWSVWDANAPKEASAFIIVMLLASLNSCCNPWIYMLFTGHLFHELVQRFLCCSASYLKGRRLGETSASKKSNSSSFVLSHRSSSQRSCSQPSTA
V1R ag counter = V1a receptor agonism, counter-screen for OXTR agonists | CHO-V1R cells, Fluo-8 calcium fluorescence, agonist mode; 0% DMSO, 100% 3 nM vasopressin | AID 2797 | 320,000 compounds, 0.25% hits | P37288 | activation, % at 3 µM;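 active = activation above the mean activation of all tested compounds plus 3 SD, per screening run, cut at about 20% in these data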;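 note: signal is peak over basal fluorescence ratio across a 100 second FLIPR read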
Target sequence (P37288 whole entry, looked up): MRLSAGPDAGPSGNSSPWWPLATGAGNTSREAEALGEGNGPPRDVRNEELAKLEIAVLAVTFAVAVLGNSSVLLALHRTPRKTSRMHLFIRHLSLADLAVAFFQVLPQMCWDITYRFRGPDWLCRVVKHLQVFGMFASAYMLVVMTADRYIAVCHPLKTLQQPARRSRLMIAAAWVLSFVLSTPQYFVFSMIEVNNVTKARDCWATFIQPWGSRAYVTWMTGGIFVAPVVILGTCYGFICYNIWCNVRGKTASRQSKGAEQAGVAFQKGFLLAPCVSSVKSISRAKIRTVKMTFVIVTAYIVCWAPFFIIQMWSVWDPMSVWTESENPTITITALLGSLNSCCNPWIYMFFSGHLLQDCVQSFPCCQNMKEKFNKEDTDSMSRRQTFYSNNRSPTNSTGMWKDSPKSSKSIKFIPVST
TAAR1 ag = human TAAR1 agonism | 360,000 compounds, 0.99% hits | Q96RJ0 | CHO RD-HGA16 TAAR1, Fluo-8 calcium fluorescence; vehicle wells 0%, saturating PEA agonist 100% | activation, % at 3 µM;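 active = activation above the mean activation of all test compounds in the run plus 3 SD, cut at about 38% in these data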
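test system = CHO RD-HGA16 cells carrying human TAAR1 plus Gα16 | schedule = 17-24 h seeding, 75 min 37 °C dye, 30 min RT | compound dosing = 3 µM single concentration | control set = DMSO and PEA EC100 | replicates = n 1 | signal = Fluo-8 fluorescence, 5 s baseline then 140 s kinetic read | measure = percent activation vs PEA EC100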
OXTR potentiate = human OXTR potentiation; P30559; CHO-OTR cells, Fluo-8 calcium fluorescence, potentiator mode; 0% = oxytocin EC15, 100% = EC100; activation, % at 3 µM; 320,000 compounds, 0.061% hits; AID 2445;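 active = activation above that plate's cutoff, the mean activation of tested compounds plus 3 SD, cut at about 6.6% in these data, passing the limit was not always enough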;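 note: 100% uses oxytocin at 75 nM as the full agonist control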
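Replication – single well per compound, singlicate · Assay system – CHO cell line stably expressing human OTR · Timing – 6 min pre-incubation, 100 s read · Measure – normalized max/min fluorescence ratio, % activation · Doses – 3.0 µM, one dose · Detection – Fluo-8 calcium dye fluorescence · Probe or stimulus – oxytocin near EC15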
nonsel antag count = nonselective antagonist in TAAR1 antagonist counter-screen | inhibition, % at 3 µM | counterscreen cell line, calcium fluorescence, antagonist mode | 2,400 compounds, 77% hits | AID 651780 | shares compounds with TAAR1 antag; in the data active = inhibition above about 22%;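 note: CHO-Ga16 host cells stimulated with ATP at an EC80 level; 0% = agonist EC80 plus vehicle and 100% = vehicle without agonist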
TAAR1 ant conf = human TAAR1 antagonism, confirmed; shares compounds with TAAR1 antag; TAAR1-expressing cells, fluorescence antagonist read-out; inhibition, % at 3 µM; 2,400 compounds, 40% hits; AID 651785; in the data active = inhibition above about 49%;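 note: CHO-Ga16 host cells challenged with agonist PEA near its EC80; 0% = agonist at EC80 plus vehicle and 100% = vehicle with no agonist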
Ga16 ag counter = counter-screen for TAAR1 antagonists: nonselective Ga16 agonists | Ga16-expressing cells, calcium fluorescence, agonist counterscreen | shares compounds with TAAR1 antag | activation, % at 3 µM | 2,400 compounds, 18% hits; in the data active = activation above about 12%;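 note: 0% = vehicle wells and 100% = saturating stimulus response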
TAAR1 ag count = counter-screen for human TAAR1 antagonists: TAAR1 agonists. shares compounds with TAAR1 antag. hTAAR1 cell line, fluorescence activation, agonist mode. activation, % at 3 µM. 2,400 compounds, 2% hits. AID 651955; in the data active = activation above about 37%;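 note: CHO cells stably expressing TAAR1 with calcium dye readout; 0% = DMSO vehicle and 100% = full agonist response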
Active calls of the source: *; nt = no result shown. Only some compounds are listed: those with a hit (about 2.3% of all), similar ones and a draw of the others.

SMILES	TAAR1 antag	OXTR ag	V1R ag counter	TAAR1 ag	OXTR potentiate	nonsel antag count	TAAR1 ant conf	Ga16 ag counter	TAAR1 ag count
Clc1cccc(-c2nc(NCCN3CCOCC3)c3ccccc3n2)c1	63.8*	4.7	3.5	17.1	-19.8	32.2*	55.0*	15.6*	15.9
COc1ccccc1C(=O)OCC#CCSc1nnc(-c2cccc3ccccc23)o1	30.9	4.5	2.8	10.7	-3.9	nt	nt	nt	nt
C=CCN1CCc2c(cc(O)c(O)c2Cl)C(c2ccccc2)C1 (centres undefined)	-23.6	-0.5	0.8	-1.6	4.0	nt	nt	nt	nt
c1ccc(Oc2ccc(-n3cnnn3)cc2)cc1	105.4*	0.0	-0.3	-1.4	-3.6	8.0	2.0	3.6	5.4
Cc1ccc(S(=O)(=O)CCNC(=O)Cc2ccc(Cl)cc2)cc1	-1.6	3.7	0.3	3.6	-7.8	nt	nt	nt	nt
COc1ccc(C(=O)Nc2ccc(-c3cn4ccsc4n3)cc2)cc1S(=O)(=O)N1CCOCC1	62.4*	-0.6	0.0	16.9	-2.2	25.4*	48.6*	6.4	4.2
CCOc1cc(C(=O)NC2CCCCCCC2)cc(OCC)c1OCC	-39.9	-3.2	-1.9	-2.5	-2.0	nt	nt	nt	nt
CN(Cc1ccc(Cl)cc1)C(c1cc2ccccc2o1)c1nnnn1C(C)(C)C (centres undefined)	10.6	nt	nt	4.6	nt	nt	nt	nt	nt
CN(C)CCN(C(=O)/C=C/c1cccs1)c1nc2c(F)cc(F)cc2s1	56.4*	0.4	0.0	32.5	-7.1	15.2	15.7	4.1	9.4
OC(c1ccccc1)(c1ccccc1)C1CCN(CCCOc2cccc(OC(F)(F)F)c2)CC1	36.7	nt	nt	19.8	nt	nt	nt	nt	nt
COc1ccc(OC)c(NC(=O)c2cc(-c3ccc(F)cc3OC(C)C)n[nH]2)c1	40.9	nt	nt	2.6	nt	nt	nt	nt	nt
CC(C)c1cccc(-c2ccc3c(c2)S(=O)(=O)c2cccc(C(=O)NCc4ccccc4)c2C3=O)c1	60.8*	0.5	0.7	7.0	-4.8	36.1*	47.3	3.6	2.4
Cc1c2ccccc2nc2c(F)c(NCCO)c(F)c(F)c12	25.7	2.4	3.1	13.4	-0.2	nt	nt	nt	nt
Cc1ccc2nc(-c3ccc(CN4CCC(c5nc6ccccc6[nH]5)CC4)cc3)c(-c3ccccc3)nc2c1	73.2*	nt	nt	32.1	nt	46.3*	60.1*	15.0*	21.4
O=C1C=C(O)CC(c2ccc(Cl)c(Cl)c2)C1 (centres undefined)	1.0	0.8	-0.3	0.7	-11.7	nt	nt	nt	nt
CC(Sc1nnc(C2CC2)n1C)C(=O)Nc1ccc2c(c1)CCC2 (centres undefined)	-11.6	-1.3	-1.0	-3.3	-4.7	nt	nt	nt	nt
COc1ccc(NS(=O)(=O)c2cccc(C(=O)N/N=C/c3ccc4c(c3)OCCO4)c2)cc1	-2.1	0.1	0.5	5.3	-1.6	nt	nt	nt	nt
CC1CCCN(C(=O)COC(=O)CNS(=O)(=O)c2ccc3ccccc3c2)C1 (centres undefined)	-9.8	1.2	2.0	1.9	-2.9	nt	nt	nt	nt
Cc1ccc(NC(=O)CN(C)C(=O)c2cc(-c3cccs3)nn2-c2ccccc2)cc1	54.5*	-1.1	1.1	4.8	-7.1	22.3*	39.1	6.3	4.9
Nc1nc(/C=C/c2cccnc2)nc(-c2ccccc2O)n1	67.0*	4.6	2.0	33.1	-15.8	32.4*	57.5*	14.5*	18.1
COc1ccccc1N(C)S(=O)(=O)c1ccc(C(=O)Nc2ccc(C(N)=O)cc2)cc1	54.1*	1.1	1.4	8.5	-8.6	23.8*	30.0	4.2	5.1
CCn1nc(C)c(CNC(=O)c2cc(COc3ccc(C)nc3)on2)c1C	-25.0	5.3	8.7	8.3	-16.3	nt	nt	nt	nt
CC(C)(CNc1ccc([N+](=O)[O-])cc1Cl)CNS(C)(=O)=O	6.8	6.0	4.2	5.0	-4.2	nt	nt	nt	nt
COc1cccc(C(=O)Nc2cccc(NC(=O)c3ccccc3Cl)c2)c1	67.7*	-0.7	0.2	10.0	5.7	19.6	43.1	8.1	4.9
COc1ccccc1CCn1cnc(-c2cccc(Cl)c2)c1CC(C)C	51.2*	nt	nt	13.9	nt	32.6*	52.0*	8.9	38.0*
SMILES	TAAR1 antag	OXTR ag	V1R ag counter	TAAR1 ag	OXTR potentiate	nonsel antag count	TAAR1 ant conf	Ga16 ag counter	TAAR1 ag count
COc1ccccc1N1CCN(C(=O)c2sc3ncnc(N4CCN(c5ccccn5)CC4)c3c2C)CC1	nt	1.0	7.6	nt	-11.6	nt	nt	nt	nt
COc1cccc(CN2CCN(C(=O)c3cc(-c4ccncc4)nc4ccc(C)cc34)CC2)c1	77.1*	1.6	1.2	14.4	-0.4	24.2*	45.6	8.9	9.6
C=CCN1C(c2ccc(Br)cc2)=CS/C1=C(\C#N)c1nnc(N2CCOCC2)n1-c1ccccc1	58.0*	nt	nt	6.8	nt	23.7*	22.8	5.4	6.2
COc1ccc2cc(C(=O)C3CCCN(C(=O)CSc4nnc(C)o4)C3)ccc2c1 (centres undefined)	102.8*	-0.2	2.2	0.3	-3.4	17.9	7.4	4.1	6.9
COc1cccc(N2CCN(c3ncnc4c3cnn4-c3ccc(C)cc3C)CC2)c1	95.8*	0.9	5.2	4.5	-8.7	48.1*	64.8*	9.2	4.5
c1ccc(-c2cc3c(N4CCN(c5ncccn5)CC4)ncnc3s2)cc1	55.5*	-2.0	-0.4	5.3	-18.6	30.2*	50.2*	3.7	5.5
Cc1ccc(S(=O)(=O)NCC2CCN(C(=O)C(=O)c3cc4ccccc4o3)CC2)cc1	-21.0	nt	nt	0.0	nt	nt	nt	nt	nt
CCCN(CC1CC1)C(=O)COC(=O)c1ccc2c(c1)C(=O)N(c1ccc(OCC)cc1)C2=O	54.6*	-0.2	4.1	33.5	-9.9	30.4*	40.4	7.5	6.4
O=C(NC[C@H]1CCCO1)c1cccc2c1C(=O)c1ccc(-c3ccc(F)cc3OCc3ccccc3)cc1S2(=O)=O	68.7*	1.1	1.3	19.4	-5.3	37.0*	51.3*	8.3	7.8
CC(OC(=O)[C@@H]1CCCN1C(=O)c1cccs1)C(=O)Nc1cccc([N+](=O)[O-])c1 (some centres undefined)	65.7*	8.4	7.8	9.3	-9.8	41.7*	46.7	13.3*	13.3
COc1cc(C)cc(OC)c1OCC(=O)Nc1cc(C)on1	88.2*	-3.0	-0.2	-2.4	3.0	5.7	2.1	2.4	2.6
CCCCc1c(-c2ccc(F)cc2)ncn1CCc1ccccc1OC	54.5*	nt	nt	26.2	nt	23.1*	38.3	3.3	42.6*
CC(NC(=O)c1ccc(CS(=O)(=O)c2ccc(Cl)cc2)o1)c1ccc2c(c1)OCCO2 (centres undefined)	59.0*	5.6	4.8	19.0	-8.0	31.8*	52.9*	11.5	9.5
CN1CCN(c2ccccc2NC(=O)c2cccc([N+](=O)[O-])c2)CC1	0.3	0.3	-0.1	-0.1	-3.1	nt	nt	nt	nt

Screens deposited in PubChem by The Scripps Research Institute Molecular Screening Center.
